Experimental data taken from ChEMBL document CHEMBL2380254, “Optimization of tocotrienols as antiproliferative and antimigratory leads” (Eur J Med Chem, 2013).

Columns and labels:
[1] = test system: T47D; test: Growth inhibition of human T47D cells assessed as cell growth at 10 uM after 48 hrs by sulforhodamine B assay; format: functional; details: read-out: Activity
Outline: (§1)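 Single-dose NCI-60 test at 10 µM. Cells were grown in RPMI 1640 with 5% FBS and 2 mM L-glutamine, preincubated 24 h, with T0 plates TCA-fixed. Exposure was 48 h at 37 °C, 5% CO2. Cells were fixed with cold TCA (final 10%, 4 °C, 60 min), stained with SRB and read at 515 nm. Percent growth was taken relative to T0 and untreated control; negative values denote cell kill.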

[2] = test system: DU-145; test: Growth inhibition of human DU145 cells assessed as cell growth at 10 uM after 48 hrs by sulforhodamine B assay; format: functional; details: DU-145, 48 h, read-out: Activity
Outline: (§2)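 NCI-60 single-dose screen at 10 µM: cells in RPMI 1640 with 5% FBS, preincubated 24 h, then exposed 48 h at 37 °C. TCA fixation (16% final for suspension cells), SRB staining, absorbance 515 nm. Percent growth relative to time-zero and untreated control plates; negative values indicate cell kill.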

[3] = test system: OVCAR-5; test: Growth inhibition of human OVCAR5 cells assessed as cell growth at 10 uM after 48 hrs by sulforhodamine B assay; format: functional; details: OVCAR-5, 48 h, read-out: Activity
Outline: (§3)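 Single-dose NCI-60 screen: adherent cells in RPMI 1640 with 5% FBS were exposed to 10 µM for 48 h at 37 °C after a 24 h preincubation. They were fixed in situ with cold TCA (10% final), stained with 0.4% SRB in 1% acetic acid, solubilized in 10 mM Tris base, and read at 515 nm. Percent growth was taken relative to time-zero and control plates.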

[4] = test system: SK-MEL-28; test: Growth inhibition of human SK-MEL-28 cells assessed as cell growth at 10 uM after 48 hrs by sulforhodamine B assay; format: functional; details: SK-MEL-28, 48 h, read-out: Activity; outline: as §3
[5] = test system: SNB-75; test: Growth inhibition of human SNB75 cells assessed as cell growth at 10 uM after 48 hrs by sulforhodamine B assay; format: functional; details: SNB-75, 48 h, read-out: Activity; outline: as §1
[6] = test system: SF-295; test: Growth inhibition of human SF295 cells assessed as cell growth at 10 uM after 48 hrs by sulforhodamine B assay; format: functional; details: SF-295, 48 h, read-out: Activity; outline: as §3
[7] = test system: NCI-H460; test: Growth inhibition of human NCI-H460 cells assessed as cell growth at 10 uM after 48 hrs by sulforhodamine B assay; format: functional; details: NCI-H460, 48 h, read-out: Activity; outline: as §3
[8] = test system: HOP-92; test: Growth inhibition of human HOP92 cells assessed as cell growth at 10 uM after 48 hrs by sulforhodamine B assay; format: functional; details: HOP-92, 48 h, read-out: Activity; outline: as §2
[9] = test system: HOP-62; test: Growth inhibition of human HOP62 cells assessed as cell growth at 10 uM after 48 hrs by sulforhodamine B assay; format: functional; details: HOP-62, 48 h, read-out: Activity; outline: as §2
[10] = test system: MOLT-4; test: Growth inhibition of human MOLT4 cells assessed as cell growth at 10 uM after 48 hrs by sulforhodamine B assay; format: functional; details: MOLT-4, 48 h, read-out: Activity
Outline: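 Single 10 µM dose applied to suspension cells in RPMI 1640 with 5% FBS and 2 mM L-glutamine for 48 h at 37 °C. Settled cells were fixed with 80% TCA (16% final), stained with SRB, and read at 515 nm. Percent growth was calculated against time-zero and untreated control optical densities.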

[11] = test system: MDA-MB-231; test: Antiproliferative activity against human MDA-MB-231 cells by MTT assay; format: functional, cell-based
Outline: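 Cells plated at 8 × 10^3/well (MDA-MB-231) or 10^4/well (MCF7) in 96-well plates. Compounds fed in media with 5% FBS (MDA-MB-231) or 1% FBS (MCF7). MTT read-out of viable cells.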

[12] = Antiproliferative activity against mouse +SA cells by MTT assay; format: functional, cell-based; details: +SA cell
Outline: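 Mouse +SA mammary epithelial cells in serum-free DMEM/F12 with BSA, transferrin, insulin and EGF. Compounds from DMSO stock conjugated to BSA (overnight, 37 °C); 0–40 µM, final DMSO <0.1%. MTT 0.42 mg/mL for 4 h at 37 °C, isopropanol solubilization, OD 570 nm. Cell number from a standard curve; IC50 by non-linear regression.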

[13] = test system: MDA-MB-231; test: Growth inhibition of human MDA-MB-231 cells after 48 hrs by sulforhodamine B assay; format: functional; details: MDA-MB-231, 48 h
Outline: (§4)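 NCI-60 panel cells grown in RPMI 1640 with 5% FBS and 2 mM L-glutamine, seeded at 5000–40,000 cells/well and preincubated 24 h. Five 10-fold dilutions (0.001–100 µM) from DMSO stocks were added for 48 h at 37 °C. Adherent cells were fixed with cold TCA (10% final) for 60 min at 4 °C, stained with 0.4% SRB, and read at 515 nm. GI50 was set where 100×(T−T0)/(C−T0)=50.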

[14] = test system: TK-10; test: Growth inhibition of human TK10 cells after 48 hrs by sulforhodamine B assay; format: functional; details: TK-10, 48 h
Outline: (§5)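 NCI-60 five-dose screen. Cells were grown in RPMI 1640 with 5% FBS and 2 mM L-glutamine, plated at 5000–40,000 cells/well and incubated 24 h before dosing, with T0 plates TCA-fixed. DMSO stocks were diluted to doses of […] and exposed 48 h at 37 °C, 5% CO2. Cells were fixed with cold TCA (final 10%, 60 min, 4 °C), stained with 0.4% SRB in 1% acetic acid for 10 min, solubilized in 10 mM trizma base and read at 515 nm. GI50 is where 100×(T−T0)/(C−T0)=50.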

[15] = test system: UO-31; test: Growth inhibition of human UO31 cells after 48 hrs by sulforhodamine B assay; format: functional; details: UO-31, 48 h; outline: as §5
[16] = test system: OVCAR-4; test: Growth inhibition of human OVCAR4 cells after 48 hrs by sulforhodamine B assay; format: functional; details: OVCAR-4, 48 h; outline: as §4
[17] = test system: SF-268; test: Growth inhibition of human SF268 cells after 48 hrs by sulforhodamine B assay; format: functional; details: SF-268, 48 h; outline: as §4
[18] = test system: MOLT-4; test: Growth inhibition of human MOLT4 cells after 48 hrs by sulforhodamine B assay; format: functional; details: MOLT-4, 48 h
Outline: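 NCI-60 suspension lines in RPMI 1640 with 5% FBS and 2 mM L-glutamine, preincubated 24 h. A five-concentration 10-fold series (0.001–100 µM) was given for 48 h at 37 °C. Settled cells were fixed with 80% TCA (16% final), stained with SRB, and read at 515 nm. GI50 was taken where 100×(T−T0)/(C−T0)=50, with T0 plates fixed at drug addition.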

[19] = test system: HL-60(TB); test: Growth inhibition of human HL-60(TB) cells after 48 hrs by sulforhodamine B assay; format: functional; details: HL-60, 48 h
Outline: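 HL-60(TB) cells (suspension) grown in RPMI 1640 with 5% FBS and 2 mM L-glutamine. They were plated and preincubated for 24 h, with T0 plates fixed at that point. Drug was given at five 10-fold dilutions for 48 h at 37 °C. Settled cells were fixed with TCA (16% final), stained with 0.4% SRB in 1% acetic acid and read at 515 nm. GI50 was taken where 100×(T−T0)/(C−T0)=50.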

Compound | growth at 10 µM [1] | growth at 10 µM [2] | growth at 10 µM [3] | growth at 10 µM [4] | growth at 10 µM [5] | growth at 10 µM [6] | growth at 10 µM [7] | growth at 10 µM [8] | growth at 10 µM [9] | growth at 10 µM [10] | IC50 [11] | IC50 [12] | GI50 [13] | GI50 [14] | GI50 [15] | GI50 [16] | GI50 [17] | GI50 [18] | GI50 [19]
CC(C)=CCC/C(C)=C/CC/C(C)=C/CC[C@]1(C)CCc2c3c(c(C)c(C)c2O1)OCN(CCc1ccc(O)cc1)C3 | 93.7% | 107% | 111% | 76.6% | 69.2% | 100% | 62.4% | 87.9% | 112% | 40.4% | > 5 µM | 1.5 µM | – | – | – | – | – | – | –
CC(C)=CCC/C(C)=C/CC/C(C)=C/CC[C@]1(C)CCc2c3c(c(C)c(C)c2O1)OCN(CCCCCCCCO)C3 | 56.1% | 73.1% | 72.8% | 82.9% | 74.3% | 48.1% | 9.26% | – | 63.2% | 2.94% | > 20 µM | 1.4 µM | 2.89 µM | 3.41 µM | 2.37 µM | 2.81 µM | 2.78 µM | 3.26 µM | 3.44 µM
CC(C)=CCC/C(C)=C/CC/C(C)=C/CC[C@]1(C)CCc2c3c(c(C)c(C)c2O1)OCN(CCCCCCCCCCCCO)C3 | 95.8% | 109% | 114% | 110% | 94.6% | 93.5% | 103% | 107% | 104% | 90.5% | > 50 µM | > 5 µM | – | – | – | – | – | – | –
COc1ccc(CCN2COc3c(C)c(C)c4c(c3C2)CC[C@@](C)(CC/C=C(\C)CC/C=C(\C)CCC=C(C)C)O4)cc1OC | 98% | 111% | 101% | 93.6% | 82.8% | 108% | 103% | 106% | 85.7% | 76% | > 50 µM | 1.8 µM | – | – | – | – | – | – | –
CC(C)=CCC/C(C)=C/CC/C(C)=C/CC[C@]1(C)CCc2c3c(cc(C)c2O1)OCN(CCCCCCCCCCO)C3 | 86.1% | 100% | 105% | 99.9% | 74.5% | 114% | 91.6% | – | 107% | 67.6% | 12.4 µM | 3.6 µM | – | – | – | – | – | – | –
CC(C)=CCC/C(C)=C/CC/C(C)=C/CC[C@]1(C)CCc2c3c(c(C)c(C)c2O1)OCN(CCCCCCCCCCO)C3 | 85.2% | 67% | 106% | 98.2% | 91.4% | 111% | 75.5% | 93.7% | 90% | 79.5% | 15.7 µM | 4.4 µM | – | – | – | – | – | – | –
